Published values from different studies.
Each line is one published result; the experiments were not run side by side.
Target: Ephrin type-B receptor 1 (EPHB1, Homo sapiens, UniProt P54762)
Residues used in one study (P54762 1-984): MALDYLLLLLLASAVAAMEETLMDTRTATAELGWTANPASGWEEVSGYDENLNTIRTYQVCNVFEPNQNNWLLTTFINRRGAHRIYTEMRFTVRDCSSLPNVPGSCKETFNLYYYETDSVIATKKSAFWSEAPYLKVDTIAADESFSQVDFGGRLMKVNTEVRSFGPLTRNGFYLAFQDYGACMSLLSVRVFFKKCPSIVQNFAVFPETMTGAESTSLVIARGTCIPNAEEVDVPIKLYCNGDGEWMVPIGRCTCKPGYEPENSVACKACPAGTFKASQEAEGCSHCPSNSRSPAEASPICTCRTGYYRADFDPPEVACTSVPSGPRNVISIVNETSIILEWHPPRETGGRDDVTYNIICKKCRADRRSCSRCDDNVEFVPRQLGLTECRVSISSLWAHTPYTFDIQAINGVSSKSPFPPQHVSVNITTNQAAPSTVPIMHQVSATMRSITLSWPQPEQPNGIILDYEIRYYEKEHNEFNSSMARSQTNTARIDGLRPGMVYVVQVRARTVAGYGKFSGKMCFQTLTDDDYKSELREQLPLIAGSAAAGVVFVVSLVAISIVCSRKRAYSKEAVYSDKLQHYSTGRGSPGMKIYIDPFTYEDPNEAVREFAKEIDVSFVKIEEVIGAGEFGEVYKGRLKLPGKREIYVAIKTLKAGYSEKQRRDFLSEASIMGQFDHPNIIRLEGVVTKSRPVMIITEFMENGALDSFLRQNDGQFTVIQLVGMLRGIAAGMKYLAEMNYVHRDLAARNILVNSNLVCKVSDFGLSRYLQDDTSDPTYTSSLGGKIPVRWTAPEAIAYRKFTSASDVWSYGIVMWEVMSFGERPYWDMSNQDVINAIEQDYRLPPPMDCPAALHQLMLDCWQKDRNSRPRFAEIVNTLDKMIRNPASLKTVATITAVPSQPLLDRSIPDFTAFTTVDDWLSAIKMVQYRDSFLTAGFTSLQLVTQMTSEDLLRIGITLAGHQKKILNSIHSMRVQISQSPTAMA

| SMILES | test | conditions | remaining binding [%] |
| --- | --- | --- | --- |
| O=C(NCCCN1CCOCC1)c1ccc(Nc2ncc(Cl)c(-c3ccc(Cl)s3)n2)cc1 | binding, competition with immobilised ligand | 1 µM | 58 |
| N#CC1(c2ccccn2)CCN(Cc2cc(C(=O)N3CCCC3)c(=O)n3ccccc23)CC1 | cell-free assay, competition with immobilised ligand | 1 µM | 91 |
| CNC(=O)[C@@H]1CC[C@@H](n2c(-c3ccc4cnccc4c3)nc3ccc(C(=O)NCc4cccc(C(N)=O)c4)cc32)C1 | binding, competition with immobilised ligand | 1 µM | 100 |
| C[C@@H]1CCN(c2nccc(-c3cnn4ncccc34)n2)C1 | binding | 1 µM | 97 |
| O=C(c1ccc(Nc2nccc(-c3cc4ccccc4s3)n2)cc1)N1CCC(N2CCCC2)CC1 | binding, competition with immobilised ligand | 1 µM | 47 |
| O=C(Nc1c[nH]nc1C(=O)NC1CCNCC1)c1cc(F)cc(F)c1 | binding, competition with immobilised ligand | 1 µM | 100 |
| Cc1cnn2ncc(-c3ccnc(N(C)C)n3)c2c1 | binding | 1 µM | 100 |
| COc1ncc2cc3ccccc3nc2c1C#N | cell-free assay, competition with immobilised ligand | 5 µM | 91 |
| CCS(=O)(=O)c1cc2cc(C[C@](O)(CC(C)(C)c3ccc(F)cc3C(N)=O)C(F)(F)F)[nH]c2cn1 | cell-free assay, competition with immobilised ligand | 1 µM | 86 |
| C=CC(=O)N1CCC(C(=O)NCC(=O)N2CCN(c3nc(-c4cnc(N)nc4C(F)F)nc(N4CCOCC4)n3)CC2)CC1 | binding, competition with immobilised ligand | 1 µM | 100 |
| CC1CCCN1c1nccc(-c2cnn3ncccc23)n1 (centres unmarked) | binding | 1 µM | 100 |
| CO[C@@H](C)c1c(Nc2ccc([C@H](N(C)C(=O)C3CCS(=O)(=O)CC3)C(F)(F)F)cc2)cnc2cc(Cl)nn12 | cell-free assay, competition with immobilised ligand | 1 µM | 86 |
| CN(C)c1ncc(F)c(-c2cnn3ncccc23)n1 | binding | 1 µM | 100 |
| O=C(c1ccc(Nc2ncc(Cl)c(-c3ccc(Cl)s3)n2)cc1)N1CCC(N2CCCC2)CC1 | binding, competition with immobilised ligand | 1 µM | 30 |
| CC(C)(O)c1cncc(-c2nc3ccc(F)cc3n2C2CC2)c1 | cell-free assay, competition with immobilised ligand | 1 µM | 100 |
| COc1cnc(Nc2cccc(S(N)(=O)=O)c2)nc1N1CCN(c2ccccc2)C(=O)C1 | binding, competition with immobilised ligand | 1 µM | 100 |
| Cc1cc(NC(=O)c2cccc(S(F)(F)(F)(F)F)c2)cc(-n2ccn3nc(-c4cccnc4)cc23)c1 | cell-free assay, competition with immobilised ligand | 1 µM | 100 |
| CCN1CCN(Cc2ccc(C(=O)Nc3ccc(C)c(Oc4ccc5c(c4)CC(=O)N5)c3)cc2C(F)(F)F)CC1 | binding, competition with immobilised ligand | 1 µM | 100 |
| N[C@@H]1CCN(c2nccc(-c3cnn4ncccc34)n2)C1 | binding | 1 µM | 96 |
| Nc1cnc(N2CCc3cc(S(=O)(=O)Nc4c(F)cc(Cl)cc4F)cc(N4CCCC4=O)c32)nc1 | cell-free assay, competition with immobilised ligand | 1 µM | 92 |
